Measurements: publication PMC10681497 (CPT: Pharmacometrics & Systems Pharmacology, 2023)
Where two headings read alike, the source gives them in different places.

What was measured:
Population PK analysis = type: in vivo, human
How it was run: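 A prior two‑compartment NONMEM model was refined, keeping its interindividual random effects. Covariates were tested on CL/F, Vc/F (age, body weight), Vp/F (body weight) and Ka (sex, fasting, PPI, H2B). Selection used stepwise forward addition (p 0.05) and backward elimination (p 0.005) by likelihood ratio test. Evaluation used nonparametric bootstrap and prediction‑corrected VPC.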

[1] = Simulated steady-state exposure; settings: human, plasma, oral, 13.5 mg
How it was run: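 Each patient's dense steady‑state post hoc concentration‑time profile was simulated from the updated population PK model. Cmax,ss, Cmin,ss and AUCss were then derived by noncompartmental methods, with oral once‑daily dosing of 13.5 mg.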

[2] = tested on: serum phosphate concentration; experiment: Exposure-response Emax model of serum phosphate change from baseline; design: species or system human; settings: in vivo
How it was run: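 Serum phosphate was measured in serum chemistry in 300 pooled monotherapy patients from FIGHT‑101, ‑102 and ‑202. The change from baseline was the mean of C1D8 and C1D15. A three‑parameter Emax nonlinear model related this change to model‑derived AUCss, with baseline serum phosphate as a covariate. Parameters were the maximum change (Emax) and the exposure giving 50% of the maximum increase.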

[3] = tested on: serum creatinine concentration; experiment: Exposure-response Emax model of serum creatinine percent change from baseline; type: in vivo, human
How it was run: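 Serum creatinine was measured in routine serum chemistry in 300 pooled monotherapy patients from FIGHT‑101, FIGHT‑102 and FIGHT‑202, using the mean of C1D8 and C1D15. A three‑parameter Emax nonlinear model related percent change from baseline to AUCss. Emax is the maximum change, with a half‑maximal exposure term. For prediction, AUCss was the mean post hoc value at 13.5 mg q.d. and was dose‑scaled for 6, 9 and 20 mg.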

[4] = tested on: patients with CCA with FGFR2 fusions/re‐arrangements; settings: for Median PFS: 13.5 mg once daily
OCT2 = settings: read-out: IC50, OCT2; cited from earlier work
MATE1 = settings: read-out: IC50, MATE1; cited from earlier work
[5] = previously characterized; cited from earlier work
[6] = previously characterized; cited from earlier work; remark: listed apart in the source
[7] = cited from earlier work
[8] = covariate effect, final population PK model
[9] = FIGHT-106, healthy participants, 13.5 mg

Reduction in K a with use of PPI (Population PK analysis; concomitant PPI vs no PPI): 62% | H2B antagonist on D1 (Population PK analysis; [8]): −33.4% | Male sex on CL/F (Population PK analysis; [8]): 26.2% | Male sex on K a (Population PK analysis; [8]): −58.3% | PPI on K a (Population PK analysis; [8]): −62.0% | Phosphate binder on CL/F (Population PK analysis; [8]): −15.5% | D1 (duration of zero-order drug release), population mean (Population PK analysis; final population PK model): 0.810 h | K a (absorption rate constant), population mean (Population PK analysis; final population PK model): 3.67 h⁻¹ | CL/F (apparent clearance), population mean (Population PK analysis; final population PK model, 467 participants): 10.7 L/h | Higher CL/F in men compared with women (Population PK analysis; human, in vivo): 26.2% | Lower K a in men compared with women (Population PK analysis; human, in vivo): 58.3% | Reduction in D1 with use of H2B (Population PK analysis; human, in vivo): 33.4% | Vd/F (Population PK analysis; human, plasma, oral): 118 L | Reduction in CL/F with use of phosphate-binding agents (Population PK analysis; users vs nonusers): 15.5% | AUC [1]: 2.85 µM·h | Estimated percentage change from baseline in serum creatinine concentration ([3]; 6 mg, dose-scaled mean post hoc AUCss): 14.2% | Estimated percentage change from baseline in serum creatinine concentration ([3]; 9 mg, dose-scaled mean post hoc AUCss): 18.3% | Estimated percentage change from baseline in serum creatinine concentration ([3]; 13.5 mg q.d., mean post hoc AUCss): 22.7% | Estimated percentage change from baseline in serum creatinine concentration ([3]; 20 mg, dose-scaled mean post hoc AUCss): 26.9%
Compound: CCN1C(=O)N(c2c(F)c(OC)cc(OC)c2F)Cc2cnc3[nH]c(CN4CCOCC4)cc3c21 [pemigatinib]
Body weight on V c/F (Population PK analysis; [8]): 0.842% | Body weight to V p/F (Population PK analysis; [8]): 1.13% | Reduction from baseline per 1-mg/dL increase in baseline serum phosphate level [2]: less than or equal to 0.185 mg/dL | Model predicted ORR ([4]; 6 mg, model on mean change from baseline in serum phosphate): 29.7% | Model predicted ORR ([4]; 9 mg, model on mean change from baseline in serum phosphate): 41.4% | Model predicted ORR ([4]; 13.5 mg, model on AUCss, mean AUCss 2850 h∙nM): 45.2% | Model predicted ORR ([4]; 13.5 mg, model on mean change from baseline in serum phosphate): 47.1% | Model predicted ORR ([4]; 20 mg, model on mean change from baseline in serum phosphate): 46.8% | Median PFS ([4]; AUCss first quartile): 6.93 months | Median PFS ([4]; AUCss fourth quartile): 7.03 months | Median PFS ([4]; AUCss second quartile): 6.93 months | Median PFS ([4]; AUCss third quartile): 9.20 months | IC50 (OCT2): 75 nM | IC50 (MATE1): 1100 nM | pH-dependent solubility [5]: poorly soluble at pH > 2 | Permeability [6]: high permeability | Increase in AUC on co-administration of the H2B ranitidine [7, 9]: 3% | Reduction in C max on co-administration of the H2B ranitidine [7, 9]: 2% | Effect of concomitant PPI esomeprazole on pemigatinib exposure ([7]; FIGHT-106): only a modest effect
